In the EternaBench riboswitch data:

Tested on: MS2 coat protein
Assay: apparent Kd, MS2 coat protein; higher = weaker binding; RNA-MaP array; FMN 200 µM where present
Summary of the method: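 Two titrations, one without ligand and one with constant ligand, were run with SNAP-549-labelled MS2 coat protein from 0.7 or 1.5 nM, doubling to 3 µM. The targets were designs transcribed by stalled E. coli RNA polymerase on Illumina sequencing-chip clusters, in 100 mM Tris-HCl pH 7.5, 80 mM KCl, 4 mM MgCl2, BSA, DTT, yeast tRNA and Tween-20. The apparent Kd is the median of filtered per-cluster binding-curve fits, with green signal normalised to red-channel RNA signal and control-cluster median Fmax.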

[1] = designed as: ON switch for flavin mononucleotide, no ligand
[2] = ligand present: flavin mononucleotide, designed as: ON switch for flavin mononucleotide
[3] = designed as: OFF switch for flavin mononucleotide, no ligand
[4] = ligand present: flavin mononucleotide, designed as: OFF switch for flavin mononucleotide

Sequence	apparent Kd [1] [nM]	apparent Kd [2] [nM]	apparent Kd [3] [nM]	apparent Kd [4] [nM]
GAGUAGAUAGCAGGAUAUCUAUUUCCUACAUGAGGAUCACCCAUGUAGAUGAUCACCCAUGUAAAGGAGAAGGGCUAUCUAUUC	355	160	–	–
UAGGCGAACAUGAGGAUCACCCAUGUACGCGGUAUAUGAGCGAGAAGGGUAUGAUGUGUGGUCCUACAGGAUAUCGCUAAUAAA	26.2	6.52	–	–
GCUGUCGCAUGAGGAUAUGGUCAGCUUUGCUGACCAGAAGGCAUGUCAAUAGACAUGAGGAUCACCCAUGUAGUUAGGGCGGCU	571	57.4	–	–
UUUCUCGGCGAGAAGGGAGUACAUGAGGAUCACCCAUGUGGUCCAUGGAGCUCAGGAUAUCGCGAGGUCGAUGUCGACGGAGUA	–	–	127	231
UUAGGCGACCAGAAGGGUGACAUGAGGAUCACCCAUGUAGAUGUGUUCCCGCUUGGGAGCCGUCCACAGGAUAUGGUUGGUUAG	35.7	16.8	–	–
GGUAUACAUGAGGAUCACCCAUGUCGUAUGACAUGAGGAUAUGUACAGACUUCGGUCUGUACAGAAGGCGUGUGUC	362	158	–	–
GGUACCAUCACAGGAUAUGCUUUCCUUUGGGAAGCAGAAGGGUGUAACAUGAGGAUCACCCAUGUGGUGCCAGGGCGUGAGCCC	470	42.6	–	–
UCUGUCGUUGUGAGGAUAUGCCCAAAUAAAAGCGGGCAGAAGGCACAUGAGGAUCACCCAUGUCCUGCGGUUUU	–	–	21.4	237
ACUAGAUGAGGAUAUGCAUGUUUUCAUGUUCUUCUAGAUUAACAUGAGGAUCACCCAUGUAGAAGGCGUCUUAU	–	–	19.4	37.9
GCAGCACUGUUUUACAUGAGGAUCACCCAUGUCGAUUGUUAUGAGGAUAUGCAUCGUAUGAAGAUGCAGAAGGCAUUGUGCUGC	8.32	5.48	–	–
CGUGCGUAUGUGAGGAUAUGCUGGUCCUUGGAUCGGCAGAAGGCACAUGAGGAUCACCCAUGUGGUGUCGUUCU	–	–	172	23.1
GGAAGUCAAAGACUUCCUUAACGAACAUGAGGAUCACCCAUGUAGGAUAUGCUACUCAAAGAGUAGCAGAAGGACAUGUGUCUU	–	–	32.1	168
UGGUACUAAGGAGGAUAUGGGAAGAUACAUGAGGAUCACCCAUGUUUAAGAAUGCCGAGAGGCAACUAGAAGGCCCUAGUACCU	415	21.9	–	–
GGGUACAUCGGAGGAUAUCAUGUAAAUACAUGAGGAUCACCCAUGUCGAUGGAGACAUCGGAGAUUGAGAAGGCCGAUGUAACG	183	9.47	–	–
CUUUUGUGAGGAUAUUAGUAGUAAUACAAUAGUAUUACUACUGAGAAGGCACAUGAGGAUCACCCAUGUUCCUC	–	–	38.2	147
GGAGCUCACAUGAACAUGAGGAUCACCCAUGUAAAUUCUCAUGAGGAUAUGGAUCCUAAUUGGAUCCAGAAGGCAUGGAGCUCC	1350	316	–	–
GUAUUGAUAACAGGAUAUAUGAGUCCUACAUGAGGAUCACCCAUGUAGGUGAUCAGCCGUGAUUAGUAGAAGGGUUAUCAAUAC	12.5	5.98	–	–
AUAGCGCCCGAGAAGGACGUACCACAUGUUGAUCACCGAUAUAAGGAACGUAGGAUAUUGGACAUGAGGAUCACCCAUGUGGAU	122	47.1	–	–
CUGUAACAUGAGGAUCACCCAUGUCAGGAUAUCUAUCAUAGCAUCGAAAGAUGCGGGUAGAGAAGGGACUAUCC	–	–	17	18.2
UUUAUUUUUACAGGAUAUCAUCUAUAUAACUCAUGCACAUGUUUACAUGAGGAUCACCCAUGUUUUGAGAAGGGUAAUGAAACA	440	228	–	–
GUCGGGUCUCACGCGUCGGUCCACAUGAGGAUCACCCAUGUCAAGGAUAUAGCGUCUUCCGGGCGUUAGAAGGUGGCCAUUGGU	–	–	26.6	61

Sequence	apparent Kd [1] [nM]	apparent Kd [2] [nM]	apparent Kd [3] [nM]	apparent Kd [4] [nM]
GUAGCAUACCAAGGAUAUUUAGGACUUUGAUAGACAUGAGGAUCACCCAUGUGGCGUUAGUCACGGGAGAAGGUGGUAUGCUAC	63.5	16.9	–	–
UACAGACAUGAGGAUCACCCAUGUGAGGAUAUUUCUGCUGGGAUCAGCCCAAUAUGCGAGAGAAGGCACUAGGG	–	–	133	184
GUCGGAAACGACAAAAGUAUGGAUCCAGAAGGCAUGAAACAUGAGGAUCACCCAUGUCAAAGACAUGAGGAUAUGGAUCCAUAC	4.06	3.19	–	–
UUUUUUUAUAAGGAUAUGGGAGUCGAUAGACACCCAGAAGGUAUAACAUGAGGAUCACCCAUGUGUCCUUUUUU	–	–	21.2	24.1
GAAGAAAAGGCAGGAUAUCAGAAACACAUGAUAAGGAGAUGCAACAUGAGGAUCACCCAUGUAAAUGAGAAGGGCCGCCCUUCC	–	–	35.6	62.1
UCGAAGAAUGCAGGAUAUACAUGAGGAUCACCCAUGUCACGGUCGGCUUCUGUAGAAGGGCACUUACCCAGGUAAAUUGCUUGG	–	–	5.39	5.81
AGCUGUGGCCAAGGAUAUCUAACCUUAAAUACCGACGUAUAGUCGGACAUGAGGAUCACCCAUGUGGAGAAGGUGGUCUCAGCA	–	–	25.3	37.3
CACGAUGAUGUAGGAUAUAUGCUGGAAUACAGCAUAGAAGGACAUGAGGAUCACCCAUGUAAAGUGUCUCCAAAUAACAUCGUG	–	–	30.3	77.5
AAACAUGUCCGAGGAUAUCUGAGAUCAUUUUCAAGAGAAGGCGGACAUGAGGAUCACCCAUGUCUCUCCUCAUCGACUCCAAAU	–	–	6.32	21.1
GUCGUGCAGCUUUGCUGUACGAGUACAUGAGGAUCACCCAUGUAGGAUAUGGUACGCUUUGCGUGCCAGAAGGACGUGCGUUGG	–	–	48	134
UUAUUACAUGAGGAUCACCCAUGUGAGGAUAUCGAUGUAACUAGCAGCGUGCGGGACUCGAGAAGGCACUUGGA	–	–	61.1	144
UUUGAAUAGGUAGGAUAUACAUACAUUCCUACAUUACUAACAUGAGGAUCACCCAUGUAUACAUUGUAGAAGGACCAGAUUGAU	–	–	26.1	23.9
GGACAUUUACAGAAGGGCAAGUUUUAUAGUGAAUAUUUAGUUCUGACUUGCAGGAUAUGUUGAACAUGAGGAUCACCCAUGUCC	16.4	10.5	–	–
CAGCACUAUCGAGAGGAUAUGCGGUGAUGGACAUGAGGAUCACCCAUGUUAGCGAUGGCAUCACGGCAGAAGGCUCUGCUGCUGC	15.6	12.8	–	–
CCAGAGUGAGGAUAUGCAUAAAGGUGCUGUCCCGUGGCUUGACAUGAGGAUCACCCAUGUAGAAGGUGCGUUGU	–	–	48.7	40.3
CCUCGACAUGAGGAUCACCCAUGUCAGGAUAUUGUGUAUCGGGUUUUUUACCGAAAGGCGAGAAGGGAUGUGUG	–	–	16.9	23.1
UUUGCAUUCCGAGGAUAUUCUUUUAUUGUCUUCACAUGAGGAUCACCCAUGUGGCGCUUGCGCCGGGAGAAGGCGGUUUGCUUU	23.9	24.5	–	–
UACGUAUGAGGAUAUACAAACAGAAAAAUCAGACGUAACUGACAUGAGGAUCACCCAUGUAGAAGGCAUAUACA	–	–	27.7	18.6
AAAAAGCGAGGAUAUACAUAGCUAAGACAAAUAAGCAAAAAACAUGAGGAUCACCCAUGUAGAAGGCGCAAAAA	–	–	19.2	15.4
GGAUGACAAAGUCAUCCAAAUCGAACAUGAGGAUCACCCAUGUAGGAUAUCCUACUCAAAGAGUAGGAGAAGGACAUGUGCUUU	–	–	53.1	178
GGGCUCGGAGGAUAUACAUGAGGAUCACCCAUGUAUCUGGGUCUUAUUGGGCUCGGGUGUAGAAGGCUGGGUCU	–	–	13.9	15.5
